The values below come from ChEMBL document CHEMBL1128217, “Synthesis, structure-affinity relationships, and biological activities of ligands binding to retinoic acid receptor subtypes” (J Med Chem, 1995).

Usually AC50 stands for the concentration at which the activity in the assay is half-maximal. A lower AC50 goes with activity at low concentration. Broadly, the pKi is −log10 of the Ki, conventionally taken in molar units. A higher pKi goes with a small Ki. Broadly, the pIC50 is the negative decadic logarithm of the IC50, by convention in mol/L. Higher therefore signals a small IC50.

SMILES strings stand for the structures. pIC50, pKi: −log10 of the molar value.

Assay [1] relates to F9. Briefly: In vitro promotion of plasminogen activator secretion from F9 (murine teratocarcinoma) cells. In kind it is functional, cell-based. As to conditions: Mus musculus; call rule not given here. The method, boiled down: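 F9 murine teratocarcinoma cells grown in DMEM with 15% fetal bovine serum, exposed 3 days to a range of retinoid concentrations. Differentiation quantified by plasminogen activator secretion; AC50 (concentration giving half-maximal secretion) obtained by nonlinear regression.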

Assay [2] deals with T1, Retinoic acid receptor beta (Homo sapiens, UniProt P10826).
T1 sequence (P10826 whole entry): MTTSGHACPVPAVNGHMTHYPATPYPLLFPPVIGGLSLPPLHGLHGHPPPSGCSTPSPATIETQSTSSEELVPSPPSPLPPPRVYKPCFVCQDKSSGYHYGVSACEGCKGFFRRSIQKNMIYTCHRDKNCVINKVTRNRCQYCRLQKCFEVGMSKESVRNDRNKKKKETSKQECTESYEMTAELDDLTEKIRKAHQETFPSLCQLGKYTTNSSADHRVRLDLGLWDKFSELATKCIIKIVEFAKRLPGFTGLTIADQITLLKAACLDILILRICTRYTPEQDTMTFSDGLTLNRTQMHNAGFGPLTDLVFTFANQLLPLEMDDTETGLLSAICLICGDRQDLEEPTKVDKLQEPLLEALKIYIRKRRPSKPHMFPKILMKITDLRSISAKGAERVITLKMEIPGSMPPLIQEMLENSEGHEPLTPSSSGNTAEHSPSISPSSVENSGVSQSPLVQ
Briefly: Binding affinity to retinoic acid receptor beta using [3H]CD 367 as radioligand.

Assay [3] has as its target T2, Retinoic acid receptor alpha (Homo sapiens, UniProt P10276).
T2 sequence (P10276 whole entry): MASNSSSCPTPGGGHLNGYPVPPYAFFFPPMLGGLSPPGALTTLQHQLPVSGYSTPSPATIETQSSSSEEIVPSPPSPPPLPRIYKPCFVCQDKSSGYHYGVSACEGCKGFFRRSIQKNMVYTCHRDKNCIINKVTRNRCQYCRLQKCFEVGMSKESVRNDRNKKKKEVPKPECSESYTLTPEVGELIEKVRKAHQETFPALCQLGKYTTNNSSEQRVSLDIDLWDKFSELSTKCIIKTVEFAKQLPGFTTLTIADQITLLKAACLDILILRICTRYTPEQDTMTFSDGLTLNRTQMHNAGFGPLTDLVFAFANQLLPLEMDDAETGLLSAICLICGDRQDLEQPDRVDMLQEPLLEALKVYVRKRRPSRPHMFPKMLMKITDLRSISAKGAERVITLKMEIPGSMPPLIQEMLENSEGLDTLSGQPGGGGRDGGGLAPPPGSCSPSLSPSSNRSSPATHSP
Briefly: Binding affinity to retinoic acid receptor alpha using [3H]CD 367 as radioligand.

Assay [4] deals with T3, Retinoic acid receptor gamma (Homo sapiens, UniProt P13631).
T3 sequence (P13631 whole entry): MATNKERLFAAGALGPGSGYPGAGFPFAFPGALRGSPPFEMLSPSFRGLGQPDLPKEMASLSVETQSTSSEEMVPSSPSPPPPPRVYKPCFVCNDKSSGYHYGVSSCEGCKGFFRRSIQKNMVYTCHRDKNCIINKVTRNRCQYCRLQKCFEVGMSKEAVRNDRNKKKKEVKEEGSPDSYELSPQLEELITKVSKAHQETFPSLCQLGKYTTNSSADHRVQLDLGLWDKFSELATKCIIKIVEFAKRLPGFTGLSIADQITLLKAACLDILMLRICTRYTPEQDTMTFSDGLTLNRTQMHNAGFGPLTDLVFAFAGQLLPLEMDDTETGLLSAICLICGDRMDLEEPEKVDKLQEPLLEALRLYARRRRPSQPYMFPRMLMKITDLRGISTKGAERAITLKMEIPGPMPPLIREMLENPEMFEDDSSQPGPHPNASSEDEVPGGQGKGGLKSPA
Briefly: Binding affinity to retinoic acid receptor (RAR) gamma using [3H]CD 367 as radioligand.

Assay [5] relates to F9. Briefly: Compound was evaluated for its inhibitory activity against F9 murine teratocarcinoma cell differentiation; NA=not active. In kind it is functional, cell-based, Mus musculus.
The subject of assay [6] is F9. Briefly: Compound was evaluated for its inhibitory activity against F9 murine teratocarcinoma cell differentiation;NA=not active. In kind it is functional, cell-based, Mus musculus.
In assay [7] the test system is F9. Briefly: Compound was evaluated for its inhibitory activity against F9 murine teratocarcinoma cell differentiation. It counts as functional, cell-based. As to conditions: Mus musculus.

For the compound `COc1ccc(-c2ccc3cc(C(=O)O)ccc3c2)cc1C12CC3CC(CC(C3)C1)C2`, the AC50 in the assay with F9 [1] turned out to be 37 nM. The pKi is 7.47 in assay [2] and 5.96 in assay [3].
On to `O=C(O)c1ccc2cc(-c3ccc(C(=O)O)c(C45CC6CC(CC(C6)C4)C5)c3)ccc2c1`, for which the AC50 in the assay with F9 [1] is 2000 nM. For the same compound, the pKi in assay [4], in assay [2] and in assay [3] was less than 5.00 each time.
Turning to `COc1ccc(-c2ccc3cc(C(=O)O)ccc3c2)cc1C(C)(C)C`, the half-maximal activity concentration (AC50) in the assay with F9 [1] is 200 nM. Further, the values for the pKi in assay [4], in assay [2] and in assay [3] were 6.37, 7.44 and 5.19, respectively.
In the assay on F9 [1], `COc1ccc(/C(C)=C/c2ccc(C(=O)O)cc2)cc1C12CC3CC(CC(C3)C1)C2` returned an AC50 of 100 nM. Besides, the pKi was 7.02 in assay [4], 6.98 in assay [2] and 6.34 in assay [3].
`O=C(O)c1ccc2cc(-c3ccc(CC(O)CO)c(C45CC6CC(CC(C6)C4)C5)c3)ccc2c1` (centres undefined) yielded an AC50 in the assay with F9 [1] of 100 nM. The pKi in assay [4] is 7.47; in assay [2], 6.80; in assay [3], less than 5.00.
For `O=C(O)c1ccc(/C=C/c2ccc(O)c(C34CC5CC(CC(C5)C3)C4)c2)cc1`, in that order: 1 nM, 7.70, 7.15 and 6.21.
For `O=C(O)c1ccc2cc(-c3ccc(OCC(O)CO)c(C45CC6CC(CC(C6)C4)C5)c3)ccc2c1` (centres undefined), in that order: 83 nM, 6.82, 7.05 and 5.30.
With `CC1(c2cc(-c3ccc4cc(C(=O)O)ccc4c3)ccc2O)CCCCC1`, the AC50 in the assay with F9 [1] is 175 nM. Also, the pKi in assay [4] is 6.92; in assay [2] it was 6.18; in assay [3] it was less than 5.00.
Turning to `CCCCCCOc1ccc(-c2ccc3cc(C(=O)O)ccc3c2)cc1C12CC3CC(CC(C3)C1)C2`, in the assay with F9 [5], the AC50 result was “Not Active”. Moreover, the pKi in assay [4], in assay [2] and in assay [3] was less than 5.00 in each case.
`CC1(C)CCC(C)(C)c2cc(-c3ccc4cc(C(=O)O)ccc4c3)ccc21` yielded an AC50 in the assay on F9 [1] of 15 nM. The pKi in assay [4] is 7.40; in assay [2] it was 7.89; in assay [3], 6.24.
The compound `C/C(=C\c1ccc(C(=O)O)cc1)c1ccc2c(c1)C(C)(C)CCC2(C)C` gave an AC50 with F9 [1] of 0.78 nM.
In the assay with F9 [1], `CC1(C)CCOc2ccc(-c3ccc4cc(C(=O)O)ccc4c3)cc21` returned an AC50 of 300 nM. For the same compound, the pKi in assay [4] is 6.07; in assay [2], 6.68; in assay [3] it was 5.07.
The like results for `C/C(=C\c1ccc(C(=O)O)cc1)c1ccc(O)c(C2(C)CCCCC2)c1` were, in that order, 300 nM, 7.57, 7.05 and 5.98.
For `COc1ccc(-c2ccc3cc(C(=O)O)ccc3c2)cc1C1(C)CCCCC1`, in that order: 150 nM, 6.80, 7.59 and 5.95.
Regarding `C/C(=C\c1ccc(C(=O)O)cc1)c1ccc(O)c(C(C)(C)C)c1`, the AC50 result with F9 [6] is on record as “Not Active”. In addition, the pIC50 with F9 [7] is 6.15. Also, the values for the pKi in assay [4], in assay [2] and in assay [3] were 7.07, 6.98 and 6.08, respectively.
Consider `COc1ccc(/C(C)=C/c2ccc(C(=O)O)cc2)cc1C1(C)CCCCC1`, for which, in the assay on F9 [1], the activity was half-maximal at 30 nM (AC50). Moreover, the pKi was 7.54 in assay [4], 7.77 in assay [2] and 6.38 in assay [3].
For `O=C(O)c1ccc2cc(-c3ccc(C(O)CO)c(C45CC6CC(CC(C6)C4)C5)c3)ccc2c1` (centres undefined), in that order: 73 nM, 6.82, 6.54 and less than 5.00.
For `O=C(O)c1ccc2cc(-c3ccc(CCCO)c(C45CC6CC(CC(C6)C4)C5)c3)ccc2c1`, in that order: 7.5 nM, 7.14, 7.68 and 6.16.
For the compound `CC1(C)CCC(C)(C)c2cc3cc(-c4ccc(C(=O)O)cc4)ccc3cc21`, the activity with F9 [1] was half-maximal at 0.46 nM (AC50). In addition, the pKi was 8.70 in assay [4], 8.52 in assay [2] and 8.28 in assay [3].
Compound `C/C(=C\c1ccc(C(=O)O)cc1)c1ccc(O)c(C23CC4CC(CC(C4)C2)C3)c1` showed an AC50 with F9 [1] of 66 nM. The negative-log Ki (pKi) in assay [4] is 7.28; in assay [2], 5.90; in assay [3], 5.94.
For `O=C(O)c1ccc2cc(-c3ccc(CO)c(C45CC6CC(CC(C6)C4)C5)c3)ccc2c1`, in that order: 460 nM, 6.41, 6.81 and less than 5.00.
Turning to `CC(C)(C)c1cc(-c2ccc3cc(C(=O)O)ccc3c2)ccc1O`, the AC50 entry with F9 [6] is listed as “Not Active”. In addition, the IC50 entry in the assay on F9 [6] is “Not Active”. Further, the pKi in assay [4] was 6.70; in assay [2], 5.45; in assay [3] it was less than 5.00.
`COc1ccc(/C(C)=C/c2ccc(C(=O)O)cc2)cc1C(C)(C)C`: the AC50 with F9 [1] came out at 30 nM. Also, the results for the pKi in assay [4], in assay [2] and in assay [3] were 7.89, 7.92 and 6.89, respectively.
In the assay on F9 [1], `O=C(O)c1ccc2cc(-c3ccc(O)c(C45CC6CC(CC(C6)C4)C5)c3)ccc2c1` [O-DEMETHYLATED ADAPALENE] gave an AC50 of 33 nM. The pKi in assay [2] was 5.61; in assay [3], 5.19.
Turning to `CC1=C(/C=C/C(C)=C/C=C/C(C)=C/C(=O)O)C(C)(C)CCC1` [TRETINOIN], in the assay with F9 [1], the activity was half-maximal at 200 nM (AC50).
